Bioassay records as filed in PubChem.
Hits are enriched below; roughly 2.1% of the tested compounds scored in any of these assays.
Autophagy mod: modulators of autophagy; MEF GFP-LC3 puncta imaging; test concentration mostly 10 µM; calls only at 10 µM (by protocol); 190,000 tested, 0.98% active;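 active means percentage of spot-positive cells more than 3 SD above its plate mean, without a fluorescence outlier flag or 80% toxicity; inconclusive means no clear call, values can overlap the other calls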;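 further: spot-positive cell cutoff set from DMSO-treated cells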
Insulin prom up: MIN6 insulin promoter up-regulation. MIN6 insulin promoter-GFP reporter, high-content imaging; hits give high values. z-score at 5 µM. 190,000 tested, 0.3% active;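 active means z-score above 3 at 5 µM with at least 500 cells counted in the well; inconclusive means wells under 500 cells, flagged as cytotoxic or low count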
Dynein cargo inh: dynein cargo transport inhibition; 220,000 tested, 0.47% active; AID 1381; z-score, hits read low; 3617.4 mouse cells, GR-EGFP nuclear translocation imaging; test concentration mostly 20 µM; stimulated with dexamethasone, 1 µM; hits give low values;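 active means plate z-score of nuclear minus cytoplasmic receptor signal below a set negative limit, without overly bright fluorescence or cell loss, cut at about -3.5 in these data, passing the limit was not always enough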;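 further: z-score of nuclear minus cytoplasmic ring GR-EGFP intensity difference per well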
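Buffer or medium – tet-free medium with charcoal-stripped serum · Signal – automated 10x imaging of fixed Hoechst-stained cells · Also added – dexamethasone agonist, 1.0 µM final, for 30 min · Incubation – induction 48 h, compound 1 h, agonist 30 min · Read-out – GR-EGFP nuclear translocation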
PERK inhibitor: human PERK inhibition, primary cell-based screen; inhibition, % at 5.6 µM; Q9NZJ5; 220,000 tested, 0.17% active; CHO PERK-DD fusion, SEAP luminescence translation reporter; AID 1416;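 active means inhibition above the mean inhibition of all tested compounds plus 3 SD, set separately per screening campaign, cut at about 2.9% in these data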;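 further: PERK kinase domain activated by AP20187 dimerizer at 100 nM; 0% = DMSO with dimerizer and 100% = rapamycin at 8.4 µM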
Target sequence (Q9NZJ5 whole entry, looked up, the tested form may be a part): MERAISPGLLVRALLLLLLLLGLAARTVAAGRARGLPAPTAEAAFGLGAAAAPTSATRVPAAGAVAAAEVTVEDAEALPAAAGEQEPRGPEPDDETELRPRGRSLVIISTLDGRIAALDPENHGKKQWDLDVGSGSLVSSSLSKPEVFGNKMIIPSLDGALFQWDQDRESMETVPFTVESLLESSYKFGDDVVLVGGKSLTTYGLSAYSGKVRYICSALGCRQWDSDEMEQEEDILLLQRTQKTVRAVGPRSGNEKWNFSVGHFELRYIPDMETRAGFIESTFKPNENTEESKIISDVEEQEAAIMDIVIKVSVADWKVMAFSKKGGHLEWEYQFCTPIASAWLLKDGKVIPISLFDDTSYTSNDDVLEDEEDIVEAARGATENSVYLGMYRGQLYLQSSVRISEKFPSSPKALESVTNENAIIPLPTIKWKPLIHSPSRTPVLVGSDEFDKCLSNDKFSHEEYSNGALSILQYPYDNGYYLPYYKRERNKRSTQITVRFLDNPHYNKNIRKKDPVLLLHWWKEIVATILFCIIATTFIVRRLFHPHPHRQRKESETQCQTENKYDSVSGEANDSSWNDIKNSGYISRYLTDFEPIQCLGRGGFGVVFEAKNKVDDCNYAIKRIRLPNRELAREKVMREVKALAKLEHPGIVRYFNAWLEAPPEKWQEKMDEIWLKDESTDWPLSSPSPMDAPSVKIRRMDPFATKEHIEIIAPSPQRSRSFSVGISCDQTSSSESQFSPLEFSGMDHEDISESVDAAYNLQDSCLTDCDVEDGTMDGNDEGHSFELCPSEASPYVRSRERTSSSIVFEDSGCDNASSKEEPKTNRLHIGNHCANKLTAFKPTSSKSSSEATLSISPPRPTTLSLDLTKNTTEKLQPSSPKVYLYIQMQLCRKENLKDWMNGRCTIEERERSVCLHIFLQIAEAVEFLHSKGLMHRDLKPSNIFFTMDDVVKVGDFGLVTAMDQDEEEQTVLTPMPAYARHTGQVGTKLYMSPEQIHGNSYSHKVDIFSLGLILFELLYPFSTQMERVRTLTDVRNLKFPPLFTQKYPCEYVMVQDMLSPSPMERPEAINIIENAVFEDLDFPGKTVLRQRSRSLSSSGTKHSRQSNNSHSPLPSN
Insulin prom inh: TRM-6 insulin promoter activity inhibition; inhibition, % at 2 µM; TRM-6 cells (human fetal islet line), insulin promoter-eGFP reporter, imaging; reporter expression induced with tamoxifen; 130,000 tested, 0.9% active; AID 1273;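 active means inhibition above the mean plus 3 SD, with well images judged a real hit on visual review, cut at about 60% in these data, passing the limit was not always enough; inconclusive means inhibition over the cutoff but images rejected on review; inactive means inhibition not above the cutoff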
* marks the source's active call; other numbers are inactive results; i = inactive; ? = inconclusive; / = no result shown; + = active, no number.

SMILES | Autophagy mod | Insulin prom up | Dynein cargo inh | PERK inhibitor | Insulin prom inh
N#CC1(C#N)C(c2ccccc2)OC23CCCCCC2C1(C#N)C(=N)O3 (stereo not given) | i | 0.18 | -0.36 | 0 | /
CC(=O)Nc1ccc2c(c1)ncn2-c1ccc(C)cc1 | i | -0.1 | -0.92 | 1 | /
CN1CCN(c2ccc(C(=O)c3ccccc3)cc2[N+](=O)[O-])CC1 | i | 0.07 | 0.64 | -1 | 67*
O=C(O)c1ccc(C(=O)C(=O)c2ccccc2)cc1 | / | 0.74 | 2.1 | 1 | /
O=C(C1=NN(c2ccccc2)C2C(=O)N(c3cccc(Cl)c3)C(=O)C12)c1ccccc1 (stereo not given) | i | 3.2* | 0.24 | -1 | -18
O=C(Nc1ccccc1)/C(=C/c1cccnc1)NC(=O)c1ccco1 | i | 0.01 | 0.48 | 1 | 33
O=C(Nc1cccnc1)c1ccc(-c2cc(Cl)ccc2Cl)o1 | i | 0.34 | 0.36 | 0 | /
Cc1ccccc1NC(=O)CSc1nnc(Cc2ccccc2)o1 | i | 0.65 | -0.66 | 0 | 75*
CCCN1C/C(=C/c2cccc([N+](=O)[O-])c2)C(=O)/C(=C/c2cccc([N+](=O)[O-])c2)C1 | + | -1.8 | -6.3* | -2 | /
C=CCOc1cccc(CNc2cccc(C(=O)O)c2)c1 | / | -0.06 | 0.6 | 2 | /
Nc1ccccc1-c1nc2ccccc2[nH]1 | i | -0.67 | -0.49 | 1 | 94*
Cc1cccc(CN2C(=O)N/C(=C/c3ccc(C)s3)C2=O)c1 | + | / | -1.9 | 0 | -96
O=C(COC(=O)CCSc1ccc(Cl)cc1)NCc1ccccc1Cl | i | -0.23 | -0.25 | 1 | 67*
O=C(Oc1coc(CSc2ncccn2)cc1=O)c1cccc([N+](=O)[O-])c1 | i | 0.71 | -0.65 | 1 | -17
CCOC(=O)CC1C(=O)NCCN1S(=O)(=O)c1ccc(C)cc1 (stereo not given) | i | 2.2 | -0.76 | 1 | /
O=[N+]([O-])c1cccc(-c2nc3ccc([N+](=O)[O-])cc3[nH]2)c1 | i | -1.7 | -0.78 | 0 | 92*
COc1ccc(OCC(=O)Nc2ccc(S(=O)(=O)Nc3nc(C)cc(C)n3)cc2)cc1 | i | -0.01 | 2.3 | -1 | /
COc1cc(C2C(C(=O)OC(C)C)=C(C)Nc3ncnn32)cc(OC)c1OC (stereo not given) | + | -0.95 | 0.35 | -1 | /
CC(C)c1nc(-c2ccccc2)c(-c2ccccc2)[nH]1 | i | -0.31 | 2.1 | -2 | 87*
CC(=O)Nc1ccc(NC(=O)Cn2c(=O)n(-c3ccc(C)cc3)c(=O)c3oc4ccccc4c32)cc1 | i | -0.26 | 0.086 | 2 | -35
CCOc1ccc(-n2c(N)c(-c3nc4ccccc4n3C)c3nc4ccccc4nc32)cc1 | + | 0.08 | -0.2 | 0 | /
Cc1nc(CNC(=O)c2ccccc2OC2CCN(S(C)(=O)=O)CC2)cs1 | i | -0.4 | 0.19 | 1 | /
CC1(C)CC(=O)C2=C(C1)C(c1cn(-c3ccccc3)nc1-c1ccccc1)C(C#N)=C(N)O2 (stereo not given) | i | -0.36 | -0.77 | 0 | /
CCCCCCCC(=O)Nc1ccc(C(=O)N/N=C/c2cccc([N+](=O)[O-])c2)cc1 | + | 0.17 | -0.72 | 1 | -50
CCCCC(=O)Nc1ccccc1C(=O)N1CCOCC1 | i | 0.54 | -0.0019 | -1 | 71*
SMILES | Autophagy mod | Insulin prom up | Dynein cargo inh | PERK inhibitor | Insulin prom inh
O=C(NC(=S)NCc1ccccc1)c1ccccc1[N+](=O)[O-] | i | -0.05 | -1.5 | 0 | 52
O=C(O)CNC(=S)N(Cc1ccccc1)Cc1cccnc1 | + | 0.31 | -0.29 | 0 | /
CCOC(=O)N1CCN(c2c(N3CCN(c4cccc(C)c4C)CC3)c(=O)c2=O)CC1 | + | 0.71 | -0.16 | 1 | /
CSc1nc(C)cc(SCC(=O)N/N=C/c2ccccc2)n1 | i | 0.69 | -0.17 | 0 | 20
CC(C)Cc1nc(C(N)=O)c2[nH]c(=O)n(-c3ccc(F)cc3)c2n1 | i | 0.26 | 0.38 | 0 | /
COC(=O)C1SCC2C(=O)N(Cc3ccc(Cl)c(Cl)c3)CC(=O)N21 (stereo not given) | i | 1.8 | 1.1 | -1 | /
COC(=O)C1=C(C)N(C2CCCCC2)C(=O)/C1=C\c1cccs1 | i | / | 0.065 | 1 | -225
CCn1c(/C=C/c2c(C)[nH]c3ccccc23)nc2ccccc2c1=O | i | -0.29 | -0.63 | 0 | 0
CCN(CC)C(=O)Nc1ccc(C(=O)OC)cc1 | i | / | -0.54 | -1 | 83*
O=c1c(-n2cncn2)c[nH]n1-c1cccc(Cl)n1 | i | 0.08 | 2.2 | 1 | 92*
COc1ccc(CNC(=O)c2coc(=O)c3ccccc23)c(OC)c1 | i | -1.3 | -1.2 | 0 | /
Cc1ccc(C(=O)N2CCN(S(=O)(=O)c3ccccc3[N+](=O)[O-])CC2)o1 | i | -0.15 | 0.35 | 0 | /
O=C(CSCc1ccco1)Nc1cc(C(F)(F)F)ccc1N1CCOCC1 | + | 0.54 | -0.32 | -1 | -55
COc1cccc2c1C(CO)N1C(C#N)C3CC(C(=O)O)C(C1C2)N3C (stereo not given) | / | ? | -0.18 | 3.7* | /
COc1ccc(C2c3ccc(O)cc3Oc3ncn4nc(-c5ccncc5)nc4c32)cc1OC (stereo not given) | / | -0.67 | 0.87 | 1 | /
CCN1CCN(c2cc(C)c3cc(NC(=O)c4ccncc4)ccc3n2)CC1 | i | -1.9 | 0.64 | / | /
CCOc1cc(CNCC(C)C)c(Cl)cc1OCC(=O)Nc1ccccc1 | i | -1.5 | -0.43 | 1 | /
CCc1cc[n+](-c2nc3ccccc3nc2[N-]S(=O)(=O)c2ccc(Br)s2)cc1 | + | 0.92 | 0.16 | 0 | 8
C=CCNc1nnc(Sc2ncccc2[N+](=O)[O-])s1 | i | -0.86 | 0.58 | 0 | 93*
CCCC(=Nc1ccccc1OC)C1=C(O)CC(c2ccccc2)CC1=O (stereo not given) | i | 0.42 | 0.8 | 0 | 33
Cn1cc(-c2nc3ccccc3[nH]2)c2ccccc21 | i | 0.8 | -0.11 | 0 | 100*
O=C(CN1CCN(c2ccccc2)CC1)Nc1ccccc1Cl | i | 0.38 | 0.61 | 0 | -11
Cc1ccc2nc(-c3cccc(N)c3)[nH]c2c1 | i | / | -0.41 | 0 | 80*
COC(=O)C1=C(C)NC(=S)N(C(C)=O)C1c1ccccc1 (stereo not given) | i | / | 0.95 | -1 | 77*
CC(C)(C)NC(=S)NCC1CC1 | / | 0.96 | -0.52 | -1 | /
Cc1ccc(Sc2ccc([N+](=O)[O-])cc2[N+](=O)[O-])nc1 | i | -0.06 | -0.92 | 0 | -17
Cc1ccc(C(=O)NNC2CC(=O)N(c3ccc4c(c3)OCCO4)C2=O)cc1 (stereo not given) | i | / | 0.32 | -1 | 85*
COc1ccc(-n2c(O)c(C=Nc3ccccc3)c3ccccc3c2=O)cc1 | + | -0.6 | -0.94 | 1 | -6
